This note sets out measurements from ChEMBL document CHEMBL1921671, “Benzisothiazolinone as a useful template for the design of new monoacylglycerol lipase inhibitors: investigation of the target residues and comparison with octhilinone” (Bioorg Med Chem Lett, 2011).

Residue numbers refer to the chain shown, from its start. The source made the active and inactive calls. No cut-off for these calls is given here.

As a reminder, the IC50 is the concentration that inhibits the measured activity by half. For orientation: inhibition means how much of the control response was suppressed.

Assay [1] concerns the target T1, Fatty-acid amide hydrolase 1 (Homo sapiens, UniProt O00519).
T1 sequence (O00519 whole entry): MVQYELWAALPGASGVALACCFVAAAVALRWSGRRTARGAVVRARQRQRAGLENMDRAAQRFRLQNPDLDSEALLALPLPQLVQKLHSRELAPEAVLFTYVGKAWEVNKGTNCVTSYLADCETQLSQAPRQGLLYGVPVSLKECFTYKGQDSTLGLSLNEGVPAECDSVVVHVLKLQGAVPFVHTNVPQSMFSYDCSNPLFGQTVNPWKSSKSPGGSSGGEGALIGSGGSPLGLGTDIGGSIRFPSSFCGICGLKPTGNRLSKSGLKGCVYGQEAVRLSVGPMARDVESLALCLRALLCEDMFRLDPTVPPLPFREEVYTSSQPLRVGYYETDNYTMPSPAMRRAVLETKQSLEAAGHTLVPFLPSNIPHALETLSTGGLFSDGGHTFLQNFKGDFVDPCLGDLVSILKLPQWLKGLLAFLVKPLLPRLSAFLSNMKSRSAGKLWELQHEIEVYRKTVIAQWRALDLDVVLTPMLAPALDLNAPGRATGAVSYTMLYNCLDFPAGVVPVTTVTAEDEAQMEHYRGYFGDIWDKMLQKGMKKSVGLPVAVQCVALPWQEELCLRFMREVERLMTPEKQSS
The assay is described as follows: Inhibition of human recombinant FAAH assessed as conversion of [3H]AEA to [3H]ethanolamine after 10 mins by liquid scintillation counting.

Assay [2] deals with T2, Monoglyceride lipase (Homo sapiens, UniProt Q99685).
T2 sequence (Q99685 whole entry): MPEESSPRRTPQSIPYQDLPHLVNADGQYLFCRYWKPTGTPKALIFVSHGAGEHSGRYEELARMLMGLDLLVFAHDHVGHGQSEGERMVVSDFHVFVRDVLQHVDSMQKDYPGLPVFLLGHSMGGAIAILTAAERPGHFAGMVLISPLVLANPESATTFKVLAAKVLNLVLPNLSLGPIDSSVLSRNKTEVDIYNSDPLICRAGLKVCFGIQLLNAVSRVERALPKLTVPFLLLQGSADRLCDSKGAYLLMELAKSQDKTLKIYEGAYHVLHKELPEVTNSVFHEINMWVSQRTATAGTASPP
The assay is described as follows: Inhibition of human recombinant MAGL assessed as [3H]oleoylglycerol hydrolysis after 10 mins by liquid scintillation counting. The method, boiled down:
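Purified recombinant human MAGL, 5 ng, in 50 mM Tris pH 8.0 with 0.1% BSA, preincubated with […]. Substrate [3H]-2-oleoylglycerol at 10 µM final in Tris pH 8.0 with 0.6% BSA. Reaction run 10 min at 37 °C and stopped with ice-cold 1:1 methanol/chloroform, then centrifuged. Aqueous-phase radioactivity counted by liquid scintillation; no-enzyme blanks subtracted.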

Assay [3] has as its target T2, Monoglyceride lipase. Description: Inhibition of human recombinant MAGL assessed as inhibition of 2-oleoylglycerol hydrolysis preincubated for 10 mins by LC/MS analysis.
Assay [4] is filed under the species Homo sapiens. Description: Selectivity ratio of IC50 for human recombinant FAAH to IC50 for human recombinant MAGL by liquid scintillation counting.
Assay [5] deals with T3, Monoglyceride lipase (Homo sapiens) (UniProt Q99685).
T3 sequence (whole entry): T2 sequence (Q99685 whole entry)
Description: Inhibition of human recombinant MAGL assessed as [3H]oleoylglycerol hydrolysis at 1 mM after 10 mins by liquid scintillation counting. In outline:
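Single-concentration test at 10^-3 M against purified recombinant human MAGL, 5 ng. Inhibitor preincubated 10 min at 37 °C. [3H]-2-oleoylglycerol at 10 µM final hydrolysed 10 min at 37 °C in 50 mM Tris pH 8.0 with BSA. Reaction quenched with cold methanol/chloroform. Aqueous-layer radioactivity read by scintillation, blanks subtracted, and result expressed as % inhibition.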

The target of assay [6] is T4, Fatty-acid amide hydrolase 1 (Homo sapiens) (UniProt O00519).
T4 sequence (whole entry): T1 sequence (O00519 whole entry)
The assay is described as follows: Inhibition of human recombinant FAAH assessed as conversion of [3H]AEA to [3H]ethanolamine at 1 mM after 10 mins by liquid scintillation counting.

The subject of assay [7] is T5, Monoglyceride lipase (Homo sapiens), Q99685 [C208A].
T5 sequence (whole entry): T2 sequence (Q99685 whole entry) with C208A
Description: Inhibition of human MAGL C208A mutant.

Assay [8] in a line: Selectivity ratio of IC50 for rat MAGL to IC50 for human MAGL.
For assay [9], the target named is T3, Monoglyceride lipase (Homo sapiens). Description: Inhibition of human recombinant MAGL assessed as [3H]oleoylglycerol hydrolysis preincubated for 10 mins at 37 degC by liquid scintillation counting. In outline:
(§1)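 Purified recombinant human MAGL (5 ng; 50 mM Tris pH 8.0, 0.1% BSA) preincubated with inhibitor at the line's time and temperature. Then incubated 10 min at 37 °C with 2-OG (10 µM final; [3H]-2-OG 50,000 dpm; Tris pH 8.0 with 0.6% BSA). Stopped with ice-cold methanol:chloroform 1:1 and centrifuged. Aqueous-phase radioactivity counted by liquid scintillation. No-enzyme blanks subtracted.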

Assay [10] shares this target. Description: Inhibition of human recombinant MAGL assessed as inhibition of [3H]oleoylglycerol hydrolysis preincubated for 30 mins at room temperature by liquid scintillation counting. In outline:
as §1

For assay [11], the species on record is Homo sapiens. The assay is described as follows: Selectivity ratio of IC50 for human recombinant FAAH to IC50 for human recombinant MAGL by liquid scintillation counting of radiolabeled 2-OG hydrolysis.
Assay [12] deals with T6, Monoglyceride lipase (Homo sapiens), Q99685 [C201A].
T6 sequence (whole entry): T2 sequence (Q99685 whole entry) with C201A
Description: Inhibition of human MAGL C201A mutant.

For assay [13], the system named is T7, Monoglyceride lipase (Homo sapiens), Q99685 [C201A,C208A,C242A].
T7 sequence (whole entry): T2 sequence (Q99685 whole entry) with C201A, C208A, C242A
The assay is described as follows: Inhibition of human MAGL C201A/C208A/C242A mutant.

Assay [14] concerns T8, Monoglyceride lipase (Homo sapiens), Q99685 [C242A].
T8 sequence (whole entry): T2 sequence (Q99685 whole entry) with C242A
Description: Inhibition of human MAGL C242A mutant.

Assay [15] addresses T3, Monoglyceride lipase (Homo sapiens). Description: Inhibition of human recombinant MAGL assessed as [3H]oleoylglycerol hydrolysis preincubated for 30 mins at 37 degC by liquid scintillation counting. In outline: as §1
The target is the same in assay [16]. Description: Inhibition of human recombinant MAGL assessed as [3H]oleoylglycerol hydrolysis at 10^-5 M preincubated for 5 mins measured after 15 mins by liquid scintillation counting in the presence of dithiothreitol.
Assay [17] has the same target. The assay is described as follows: Inhibition of human recombinant MAGL assessed as [3H]oleoylglycerol hydrolysis preincubated for 10 mins at room temperature by liquid scintillation counting. In outline:
as §1

Assay [18] has as its target T9, Monoglyceride lipase (Rattus norvegicus, UniProt Q8R431).
T9 sequence (Q8R431 whole entry): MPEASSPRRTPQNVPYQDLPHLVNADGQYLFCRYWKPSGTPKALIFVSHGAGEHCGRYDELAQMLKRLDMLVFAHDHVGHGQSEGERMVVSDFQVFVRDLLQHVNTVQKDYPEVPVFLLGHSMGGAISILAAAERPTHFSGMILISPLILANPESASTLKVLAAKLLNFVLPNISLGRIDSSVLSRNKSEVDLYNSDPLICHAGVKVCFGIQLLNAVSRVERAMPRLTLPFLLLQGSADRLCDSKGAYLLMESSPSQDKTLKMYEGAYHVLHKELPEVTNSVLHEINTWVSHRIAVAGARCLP
Description: Inhibition of rat recombinant N-terminal his-tagged MAGL expressed in Escherichia coli DH5alpha assessed as 2-oleoylglycerol hydrolysis after 10 mins by LC/MS analysis.

Take `CCCCCCCCn1sccc1=O` [OCTHILINONE]: the IC50 stood at 18.9 µM in assay [1], 1.09 µM at Monoglyceride lipase [2] and 0.14 µM at Monoglyceride lipase [3].
Consider `O=c1c2ccccc2sn1Cc1ccc(-c2ccccc2)cc1`, for which the IC50 in assay [1] was determined as 30 µM; at Monoglyceride lipase [2], 0.41 µM. Moreover, the Ratio IC50 in the assay listed under Homo sapiens [4] turned out to be 73.
The corresponding values for `CCCCCCCCOc1noc2ccccc12` are 31.6 µM, 67.9 µM and 0.47.
With `CCCCCCCCN1C(=O)c2ccccc2C1=O`, the inhibition result in assay [5] and in assay [6] was “inactive” throughout.
On to `CCCCCCCCn1oc2ccccc2c1=O`, for which the IC50 turned out to be 44.7 µM in assay [1] and 275 µM on Monoglyceride lipase [2]. The Ratio IC50 in the assay filed under Homo sapiens [4] was 0.16.
With `CCCCCCCCOc1nsc2ccccc12`, the inhibition turned out to be 55% in assay [5] and 43% in assay [6].
With `CCCCCCCCN1Cc2ccccc2C1=O`, the inhibition entry in assay [5] and in [6] was “inactive” in each case.
As for `c1ccc(-c2ccc(COc3nsc4ccccc34)cc2)cc1`, the inhibition entry in assay [5] was “inactive”. Moreover, the inhibition in assay [6] is 50%.
With `CCCCCCCCN1SCCC1=O`, the inhibition result in assay [7], in [12], in assay [13], in assay [14] and in [16] was “inactive” in each case. For the same compound, the Ratio IC50 in assay [8] came out at 1.5; in the assay listed under Homo sapiens [11], 53; in the assay listed under Homo sapiens [4] it was 17.3. In addition, the inhibition entry in [9], in [10], in assay [15] and in [17] was “Active” throughout.
Turning to `CCCCCCCCn1c(=O)oc2ccccc21`, the IC50 in assay [1] stood at 129 µM. For the same compound, in assay [5], the inhibition came out at 26%.
As to `CCCCCCCCn1sc2ccccc2c1=O`, the inhibition result in assay [7], in assay [9], in [10], in [15] and in assay [17] was “Active” in each case. Further, the Ratio IC50 in [8] worked out at 11; in the assay listed under Homo sapiens [11], 53; in the assay listed under Homo sapiens [4], 21.2. The IC50 was found to be 35.2 µM in [1], 1.66 µM at Monoglyceride lipase [2], 0.66 µM on Monoglyceride lipase [3] and 0.059 µM on Monoglyceride lipase [18]. Moreover, the inhibition result in [12], in [13], in assay [14] and in assay [16] was “inactive” each time.
Turning to `CCCCCCCCn1c(=O)sc2ccccc21`, the IC50 in [1] turned out to be 309 µM. Also, the inhibition in assay [5] worked out at 72%.
